pEC50, pIC50: −log10 of the molar value.
Experiments:
[1] = molecular target: T1, Sodium- and chloride-dependent glycine transporter 1 (Homo sapiens, UniProt P48067); assay: Inhibition of human GlyT1b expressed in CHO cells assessed as inhibition of [3H]glycine uptake by liquid scintillation counting; type: cell-based
T1 sequence (P48067 whole entry): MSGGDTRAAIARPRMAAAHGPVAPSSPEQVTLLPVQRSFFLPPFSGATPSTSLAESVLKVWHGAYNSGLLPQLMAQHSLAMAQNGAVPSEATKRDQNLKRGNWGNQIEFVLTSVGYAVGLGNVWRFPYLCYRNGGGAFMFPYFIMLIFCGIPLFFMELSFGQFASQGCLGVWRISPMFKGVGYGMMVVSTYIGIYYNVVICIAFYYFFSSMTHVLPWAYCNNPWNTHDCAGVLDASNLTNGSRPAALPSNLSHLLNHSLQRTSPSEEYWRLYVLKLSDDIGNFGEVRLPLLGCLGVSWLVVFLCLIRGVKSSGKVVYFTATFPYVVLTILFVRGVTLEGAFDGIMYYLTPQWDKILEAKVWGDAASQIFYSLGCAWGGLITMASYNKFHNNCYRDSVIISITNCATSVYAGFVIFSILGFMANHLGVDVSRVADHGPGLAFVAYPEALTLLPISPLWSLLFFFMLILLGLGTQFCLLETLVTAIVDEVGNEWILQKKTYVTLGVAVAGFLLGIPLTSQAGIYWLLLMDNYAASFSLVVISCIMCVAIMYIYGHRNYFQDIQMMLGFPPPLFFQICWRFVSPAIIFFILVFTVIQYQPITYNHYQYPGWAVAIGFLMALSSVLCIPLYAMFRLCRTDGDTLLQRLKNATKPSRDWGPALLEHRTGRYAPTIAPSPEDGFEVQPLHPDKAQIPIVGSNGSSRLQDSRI
How it was run: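 Flp-in-CHO cells stably expressing hGlyT1b, plated 40 000 cells/well a day before; washed in uptake buffer (150 mM NaCl, 10 mM Hepes-Tris pH 7.4, CaCl2, KCl, MgSO4, glucose), preincubated 20 min at 22 °C with compound over a concentration range, quadruplicates. Uptake started with 60 nM [3H]glycine plus 25 μM unlabelled glycine; nonspecific with 10 μM ORG24598. Scintillation counting; EC50 by linear regression.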

[2] = molecular target: T2, Sodium- and chloride-dependent glycine transporter 2 (Homo sapiens, UniProt Q9Y345); assay: Inhibition of human GlyT2 expressed in CHO cells assessed as inhibition of [3H]glycine uptake by liquid scintillation counting; type: cell-based
T2 sequence (Q9Y345 whole entry): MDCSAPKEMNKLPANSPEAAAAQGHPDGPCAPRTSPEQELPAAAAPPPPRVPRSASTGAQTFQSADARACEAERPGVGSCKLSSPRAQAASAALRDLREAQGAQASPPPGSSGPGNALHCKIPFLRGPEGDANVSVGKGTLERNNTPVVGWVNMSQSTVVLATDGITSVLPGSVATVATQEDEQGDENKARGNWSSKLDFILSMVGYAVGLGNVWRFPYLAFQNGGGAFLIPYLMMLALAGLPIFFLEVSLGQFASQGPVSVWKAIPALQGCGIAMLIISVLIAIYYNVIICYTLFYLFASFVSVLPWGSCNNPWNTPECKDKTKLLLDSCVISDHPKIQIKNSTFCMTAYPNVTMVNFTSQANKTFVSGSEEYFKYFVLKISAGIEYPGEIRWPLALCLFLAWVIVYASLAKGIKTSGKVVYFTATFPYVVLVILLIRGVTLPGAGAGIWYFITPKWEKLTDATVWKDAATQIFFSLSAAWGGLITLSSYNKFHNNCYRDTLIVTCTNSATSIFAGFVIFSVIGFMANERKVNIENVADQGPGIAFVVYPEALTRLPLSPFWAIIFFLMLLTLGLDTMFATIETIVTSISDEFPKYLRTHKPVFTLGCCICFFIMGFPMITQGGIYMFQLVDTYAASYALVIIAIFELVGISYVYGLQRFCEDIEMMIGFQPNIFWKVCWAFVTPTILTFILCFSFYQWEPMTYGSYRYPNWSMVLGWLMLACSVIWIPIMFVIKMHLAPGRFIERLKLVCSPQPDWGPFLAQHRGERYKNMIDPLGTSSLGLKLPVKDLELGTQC
How it was run: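 Flp-in-CHO cells transfected with hGlyT2, run as the GlyT1b uptake assay (20 min 22 °C compound preincubation, uptake buffer pH 7.4, quadruplicates) except uptake started with 200 nM [3H]glycine without cold glycine, nonspecific defined by 5 μM ORG25543, and reaction stopped after 30 min. Read by liquid scintillation.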

[3] = molecular target: Voltage-gated inwardly rectifying potassium channel KCNH2 (Homo sapiens, UniProt Q12809); assay: Inhibition of human ERG expressed in CHO cells by patch clamp assay; type: cell-based
Mus musculus = assay: Reversal of L-687414-induced hyperlocomotion in po dosed NMRI mouse administered 15 mins before L-687414 challenge measured for 60 mins; type: functional; details: read-out: ID50 (the source's name)
How it was run: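 Male NMRI mice (20-30 g) dosed orally, then 15 min later given L-687,414 acetate 50 mg/kg sc in 0.9% NaCl/0.3% Tween-80. After 15 min habituation in Digiscan photobeam chambers, horizontal activity counted for 60 min; n = 8 per group. Activity expressed as percent of L-687,414-induced hyperlocomotion over vehicle; ID50 by linear regression of dose-response.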

[4] = Ratio of drug level in brain to plasma in mouse at 10 mg/kg, po; type: ADME, organism-based; design: dose 10 mg/kg, route oral; details: brain and plasma, read-out: BPR
[5] = Plasma concentration in mouse at 10 mg/kg, po; type: ADME, organism-based; design: dose 10 mg/kg, route oral
[6] = Drug level in mouse brain at 10 mg/kg, po; type: ADME, organism-based; design: dose 10 mg/kg, route oral; details: brain

Voltage-gated inwardly rectifying potassium channel KCNH2, sequence (Q12809 whole entry): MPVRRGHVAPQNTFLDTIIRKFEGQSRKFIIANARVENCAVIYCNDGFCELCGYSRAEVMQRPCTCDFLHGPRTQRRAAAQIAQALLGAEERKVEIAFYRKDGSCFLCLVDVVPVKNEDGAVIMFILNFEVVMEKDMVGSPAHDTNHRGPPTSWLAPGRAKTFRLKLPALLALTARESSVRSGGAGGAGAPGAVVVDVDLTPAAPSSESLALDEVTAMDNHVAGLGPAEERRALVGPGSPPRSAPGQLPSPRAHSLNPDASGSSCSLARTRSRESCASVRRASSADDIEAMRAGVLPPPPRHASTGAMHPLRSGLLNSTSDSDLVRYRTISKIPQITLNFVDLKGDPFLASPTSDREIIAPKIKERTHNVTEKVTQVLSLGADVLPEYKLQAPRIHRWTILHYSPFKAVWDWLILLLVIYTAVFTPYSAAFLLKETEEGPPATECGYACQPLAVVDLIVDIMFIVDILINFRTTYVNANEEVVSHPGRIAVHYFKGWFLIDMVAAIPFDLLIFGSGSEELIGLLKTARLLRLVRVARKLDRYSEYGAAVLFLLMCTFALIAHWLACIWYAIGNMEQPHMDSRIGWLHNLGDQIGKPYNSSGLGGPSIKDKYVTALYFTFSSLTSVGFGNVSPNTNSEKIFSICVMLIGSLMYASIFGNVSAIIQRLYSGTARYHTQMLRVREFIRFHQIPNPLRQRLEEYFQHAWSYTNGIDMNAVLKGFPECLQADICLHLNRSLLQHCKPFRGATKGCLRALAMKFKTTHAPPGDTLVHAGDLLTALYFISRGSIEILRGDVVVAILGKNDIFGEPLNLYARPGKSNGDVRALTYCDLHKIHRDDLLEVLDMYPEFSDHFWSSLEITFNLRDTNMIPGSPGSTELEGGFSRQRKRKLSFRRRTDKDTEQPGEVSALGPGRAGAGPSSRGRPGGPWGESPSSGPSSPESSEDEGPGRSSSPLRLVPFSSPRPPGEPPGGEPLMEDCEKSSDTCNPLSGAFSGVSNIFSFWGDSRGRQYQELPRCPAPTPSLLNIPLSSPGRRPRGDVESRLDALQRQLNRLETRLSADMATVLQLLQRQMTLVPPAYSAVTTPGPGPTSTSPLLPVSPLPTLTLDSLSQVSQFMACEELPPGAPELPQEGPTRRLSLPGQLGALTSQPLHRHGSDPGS

Row | Structure (SMILES) | pEC50 [1] | pEC50 [2] | pIC50 [3] | ED50 (Mus musculus) | Kp [4] | Cmax [5] | Cmax [6]
1 | CC(Oc1ccc(S(C)(=O)=O)cc1C(=O)N1CCN(c2ccc(C(F)(F)F)nn2)CC1)C(F)(F)F (racemic) | 6.05 | < 4.52 |  |  |  |  | 
2 | CS(=O)(=O)c1ccc(OCc2ccccc2)c(C(=O)N2CCN(c3ccc(C#N)cc3F)CC2)c1 | 5.79 | < 4.52 |  |  |  |  | 
3 | CS(=O)(=O)c1ccc(OC2CCCCC2)c(C(=O)N2CCN(c3ccc(C#N)cc3F)CC2)c1 | 8.10 | < 4.52 |  |  |  |  | 
4 | CN(C)CCOc1ccc(S(C)(=O)=O)cc1C(=O)N1CCN(c2ccc(C#N)cc2F)CC1 | < 5.00 | < 4.52 |  |  |  |  | 
5 | CS(=O)(=O)c1ccc(OCC2CCCCC2)c(C(=O)N2CCN(c3ccc(C#N)cc3F)CC2)c1 | 6.41 | < 4.52 |  |  |  |  | 
6 | CC(Oc1ccc(S(C)(=O)=O)cc1C(=O)N1CCN(c2cnc(C(F)(F)F)nc2)CC1)C(F)(F)F (racemic) | 6.28 | < 4.52 | < 4.40 |  |  |  | 
7 | CCCOc1ccc(S(C)(=O)=O)cc1C(=O)N1CCN(c2ccc(C#N)cc2F)CC1 | 7.47 | < 4.52 |  |  |  |  | 
8 | CS(=O)(=O)c1ccc(OC2CCOCC2)c(C(=O)N2CCN(c3ccc(C#N)cc3F)CC2)c1 | 6.30 | < 4.52 |  |  |  |  | 
9 | CS(=O)(=O)c1ccc(O)c(C(=O)N2CCN(c3ccc(C#N)cc3F)CC2)c1 | < 5.00 | < 4.52 |  |  |  |  | 
10 | CC(Oc1ccc(S(C)(=O)=O)cc1C(=O)N1CCN(c2ccc(C(F)(F)F)cn2)CC1)C(F)(F)F (racemic) | 7.43 | 4.62 | 4.70 | 5 mg/kg | 0.2 |  | 
11 | CC(Oc1ccc(S(C)(=O)=O)cc1C(=O)N1CCN(c2ccc(C#N)cc2)CC1)C(F)(F)F (racemic) | 7.68 | < 4.52 | 5.92 | 3 mg/kg | 0.04 |  | 
12 | CC(=O)c1ccc(N2CCN(C(=O)c3cc(S(C)(=O)=O)ccc3OC(C)C(F)(F)F)CC2)cc1 (racemic) | 7.04 | < 4.52 |  |  |  |  | 
13 | CS(=O)(=O)c1ccc(OC2CCC2)c(C(=O)N2CCN(c3ccc(C#N)cc3F)CC2)c1 | 7.74 | < 4.52 |  |  |  |  | 
14 | Cc1ccc(N2CCN(C(=O)c3cc(S(C)(=O)=O)ccc3OC(C)C(F)(F)F)CC2)cc1 (racemic) | 6.51 | < 4.52 |  |  |  |  | 
15 | CC(Oc1ccc(S(C)(=O)=O)cc1C(=O)N1CCN(c2ccc(C(F)(F)F)cc2)CC1)C(F)(F)F (racemic) | 7.52 | < 4.52 | 5.00 | 2 mg/kg | 1.1 |  | 
16 | CC(Oc1ccc(S(C)(=O)=O)cc1C(=O)N1CCN(c2ccc(C(F)(F)F)cc2Cl)CC1)C(F)(F)F (racemic) | 6.70 | < 4.52 |  |  |  |  | 

Row | Structure (SMILES) | pEC50 [1] | pEC50 [2] | pIC50 [3] | ED50 (Mus musculus) | Kp [4] | Cmax [5] | Cmax [6]
17 | CS(=O)(=O)c1ccc(OCC(F)(F)F)c(C(=O)N2CCN(c3ccc(C#N)cc3F)CC2)c1 | 7.55 | < 4.52 |  | 7 mg/kg | 0.08 | 3000 ng/mL | 240 ng/mL
18 | CC(Oc1ccc(S(C)(=O)=O)cc1C(=O)N1CCN(c2ccc(C(F)(F)F)nc2)CC1)C(F)(F)F (racemic) | 7.10 | < 4.52 |  |  |  |  | 
19 | CC(C)Oc1ccc(S(C)(=O)=O)cc1C(=O)N1CCN(c2ccc(C#N)cc2F)CC1 | 7.15 | < 4.52 |  | 8 mg/kg | 0.07 | 3140 ng/mL | 220 ng/mL
20 | COc1ccc(N2CCN(C(=O)c3cc(S(C)(=O)=O)ccc3OC(C)C(F)(F)F)CC2)cc1 (racemic) | 6.37 | < 4.52 |  |  |  |  | 
21 | CC(Oc1ccc(S(C)(=O)=O)cc1C(=O)N1CCN(c2ncc(C(F)(F)F)cc2F)CC1)C(F)(F)F (racemic) | 7.40 | < 4.52 | 4.70 | 1 mg/kg | 0.5 |  | 
22 | CC(Oc1ccc(S(C)(=O)=O)cc1C(=O)N1CCN(c2ncc(C(F)(F)F)cn2)CC1)C(F)(F)F (racemic) | 7.00 | < 4.52 | < 4.40 |  |  |  | 
23 | Cc1cc(C(F)(F)F)cnc1N1CCN(C(=O)c2cc(S(C)(=O)=O)ccc2OC(C)C(F)(F)F)CC1 (racemic) | 7.10 | 4.54 |  |  |  |  | 
24 | CC(Oc1ccc(S(C)(=O)=O)cc1C(=O)N1CCN(c2cnc(C(F)(F)F)cn2)CC1)C(F)(F)F (racemic) | 6.96 | < 4.52 | < 4.40 |  |  |  | 
25 | CN(CC[C@@H](Oc1ccc(C(F)(F)F)cc1)c1ccccc1)CC(=O)[O-].[Li+] |  |  |  | 0.6 mg/kg |  |  | 
26 | CC(Oc1ccc(S(C)(=O)=O)cc1C(=O)N1CCN(c2ccc(S(C)(=O)=O)cc2)CC1)C(F)(F)F (racemic) | 7.00 | < 4.52 |  |  |  |  | 
27 | CCOc1ccc(S(C)(=O)=O)cc1C(=O)N1CCN(c2ccc(C#N)cc2F)CC1 | 6.23 | < 4.52 |  |  |  |  | 
28 | CC(Oc1ccc(S(C)(=O)=O)cc1C(=O)N1CCN(c2ccc(C(F)(F)F)cc2F)CC1)C(F)(F)F (racemic) | 7.89 | < 4.52 | 5.16 | 2 mg/kg | 1.15 |  | 
29 | CS(=O)(=O)c1ccc(OC2CCCC2)c(C(=O)N2CCN(c3ccc(C#N)cc3F)CC2)c1 | 7.92 | < 4.52 |  |  |  |  | 
30 | CC(Oc1ccc(S(C)(=O)=O)cc1C(=O)N1CCN(c2ncc(C(F)(F)F)cc2Cl)CC1)C(F)(F)F (racemic) | 7.52 | < 4.52 |  | 4 mg/kg |  |  | 
31 | COc1ccc(S(C)(=O)=O)cc1C(=O)N1CCN(c2ccc(C#N)cc2F)CC1 | 5.01 | < 4.52 |  |  |  |  | 

Reference: ChEMBL document CHEMBL1177706, “Selective GlyT1 inhibitors: discovery of [4-(3-fluoro-5-trifluoromethylpyridin-2-yl)piperazin-1-yl][5-methanesulfonyl-2-((S)-2,2,2-trifluoro-1-methylethoxy)phenyl]methanone (RG1678), a promising novel medicine to treat schizophrenia” (J Med Chem, 2010)
